Laboratory results reported in ChEMBL document CHEMBL2046313, “Discovery and evaluation of a non-Zn chelating, selective matrix metalloproteinase 13 (MMP-13) inhibitor for potential intra-articular treatment of osteoarthritis” (J Med Chem, 2012).

Columns and labels:
Collagenase 3 = Collagenase 3 (Homo sapiens, UniProt P45452); assay: Inhibition of human recombinant MMP13 using MCA-Pro-Cha-Gly-Nva-His-Ala-Dpa-NH2 as substrate preincubated for 10 mins measured by fluorescence analysis
Outline: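 Catalytic domain of recombinant human MMP-13 was assayed with fluorogenic substrate in 50 mM Tris-HCl pH 7.5, 150 mM NaCl, 5 mM CaCl₂, 0.05% Brij-35. Enzyme was 1–10 nM and substrate 4–10 μM. It was preincubated 10 min with varying inhibitor concentrations, and IC50 came from at least duplicate runs.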

[1] = molecular target: Macrophage metalloelastase (Homo sapiens, UniProt P39900); assay: Inhibition of human recombinant MMP12 using MCA-Pro-Leu-Gly-Leu-Dpa-Ala-Arg-NH2.AcOH as substrate preincubated for 10 mins measured by fluorescence analysis
Outline: (§1)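 Catalytic domains of recombinant human MMPs were assayed with fluorogenic OmniMMP substrate in 50 mM Tris-HCl pH 7.5, 150 mM NaCl, 5 mM CaCl₂, 0.05% Brij-35. Enzyme was 1–10 nM and substrate 4–10 μM, optimized per assay. Enzyme was preincubated 10 min with varying inhibitor concentrations, and IC50 was calculated from runs done at least in duplicate.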

Interstitial collagenase = molecular target: T1, Interstitial collagenase (Homo sapiens, UniProt P03956); assay: Inhibition of human recombinant MMP1 using MCA-Pro-Leu-Gly-Leu-Dpa-Ala-Arg-NH2.AcOH as substrate preincubated for 10 mins measured by fluorescence analysis; outline: as §1
T1 sequence (P03956 whole entry): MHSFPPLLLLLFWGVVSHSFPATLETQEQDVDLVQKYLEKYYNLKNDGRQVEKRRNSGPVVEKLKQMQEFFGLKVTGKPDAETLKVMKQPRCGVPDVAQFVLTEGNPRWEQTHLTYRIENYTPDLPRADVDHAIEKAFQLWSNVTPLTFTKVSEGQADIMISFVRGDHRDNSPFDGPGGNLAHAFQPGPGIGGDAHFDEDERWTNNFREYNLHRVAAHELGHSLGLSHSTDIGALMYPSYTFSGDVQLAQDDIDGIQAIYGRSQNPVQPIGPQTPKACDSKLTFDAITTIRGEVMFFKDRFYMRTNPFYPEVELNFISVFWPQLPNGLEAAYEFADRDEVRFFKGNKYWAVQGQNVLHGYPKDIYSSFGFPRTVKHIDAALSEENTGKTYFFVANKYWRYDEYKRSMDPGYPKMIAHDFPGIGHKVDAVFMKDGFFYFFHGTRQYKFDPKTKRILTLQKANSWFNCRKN

Neutrophil collagenase = Neutrophil collagenase (Homo sapiens, UniProt P22894); assay: Inhibition of human recombinant MMP8 using MCA-Pro-Leu-Gly-Leu-Dpa-Ala-Arg-NH2.AcOH as substrate preincubated for 10 mins measured by fluorescence analysis; outline: as §1
[2] = molecular target: T2, A disintegrin and metalloproteinase with thrombospondin motifs 4 (Homo sapiens, UniProt O75173); assay: Inhibition of human recombinant aggrecanase 1 using aggrecan-IGD as substrate measured after 15 mins by ELISA
T2 sequence (O75173 whole entry): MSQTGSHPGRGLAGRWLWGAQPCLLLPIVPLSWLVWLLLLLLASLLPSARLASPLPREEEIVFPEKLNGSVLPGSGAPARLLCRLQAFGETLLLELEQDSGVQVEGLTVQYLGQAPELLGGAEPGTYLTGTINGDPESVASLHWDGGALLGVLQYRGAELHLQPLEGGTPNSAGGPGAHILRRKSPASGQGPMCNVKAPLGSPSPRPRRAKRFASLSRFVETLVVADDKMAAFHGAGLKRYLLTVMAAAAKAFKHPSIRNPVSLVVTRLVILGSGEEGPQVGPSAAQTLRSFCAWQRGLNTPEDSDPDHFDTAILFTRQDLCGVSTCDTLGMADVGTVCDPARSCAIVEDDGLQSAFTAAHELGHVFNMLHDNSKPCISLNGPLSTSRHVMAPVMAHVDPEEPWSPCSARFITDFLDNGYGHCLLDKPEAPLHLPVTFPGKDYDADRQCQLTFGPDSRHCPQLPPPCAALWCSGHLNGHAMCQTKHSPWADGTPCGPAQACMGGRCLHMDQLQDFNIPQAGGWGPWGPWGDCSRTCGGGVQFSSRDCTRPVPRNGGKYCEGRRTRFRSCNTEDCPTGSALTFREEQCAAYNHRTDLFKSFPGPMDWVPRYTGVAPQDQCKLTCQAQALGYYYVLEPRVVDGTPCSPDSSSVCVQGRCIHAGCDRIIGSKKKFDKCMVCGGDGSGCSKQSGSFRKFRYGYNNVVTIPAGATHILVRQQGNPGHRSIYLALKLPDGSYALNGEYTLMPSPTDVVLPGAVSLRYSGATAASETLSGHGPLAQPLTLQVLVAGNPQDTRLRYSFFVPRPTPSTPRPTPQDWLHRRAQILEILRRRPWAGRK
Outline: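 Aggrecanase-1 was run in 50 mM Tris-HCl pH 7.5, 150 mM NaCl, 5 mM CaCl₂, 0.05% Brij-35, with 100 nM recombinant human aggrecan interglobular domain as substrate, for 15 min at 37 °C. The reaction was stopped with EDTA, and ARGSVIL neoepitopes were quantified by ELISA.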

[3] = molecular target: Matrix metalloproteinase-14 (Homo sapiens, UniProt P50281); assay: Inhibition of human recombinant MMP14 using MCA-Pro-Leu-Gly-Leu-Dpa-Ala-Arg-NH2.AcOH as substrate preincubated for 10 mins measured by fluorescence analysis; outline: as §1
Stromelysin-1 = Stromelysin-1 (Homo sapiens, UniProt P08254); assay: Inhibition of human recombinant MMP3 using MCAArg-Pro-Lys-Pro-Val-Glu-Nva-Trp-Arg-Lys(DNP)-NH2 as substrate preincubated for 10 mins measured by fluorescence analysis
Outline: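 Catalytic domain of recombinant human MMP-3 was assayed with NFF-3 fluorogenic substrate in 50 mM MES pH 6.0, 10 mM CaCl₂, 0.05% Brij-35. Enzyme was 1–10 nM and substrate 4–10 μM. Enzyme was preincubated 10 min with varying inhibitor concentrations, and IC50 came from at least duplicate runs.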

Cartilage tissue = assay: Inhibition of collagen degradation in bovine articular cartilage assessed as inhibition of interlukein-1alpha/oncostatin M-induced C1,C2 release measured after 11 days by ELISA; assay type: functional, tissue-based; settings: Bos taurus, 264 h
Outline: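 Freshly isolated bovine articular cartilage pieces (~3 mm²) were stimulated with 5 ng/mL IL-1α plus 50 ng/mL OSM, with or without compound, for 11 days. Medium was refreshed twice weekly. Collagen degradation products in the conditioned medium were quantified by C1,2C ELISA.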

[4] = molecular target: Matrix metalloproteinase-9 (Homo sapiens, UniProt P14780); assay: Inhibition of human recombinant MMP9 using MCA-Pro-Leu-Gly-Leu-Dpa-Ala-Arg-NH2.AcOH as substrate preincubated for 10 mins measured by fluorescence analysis; outline: as §1
[5] = molecular target: 72 kDa type IV collagenase (Homo sapiens, UniProt P08253); assay: Inhibition of human recombinant MMP2 using MCA-Pro-Leu-Gly-Leu-Dpa-Ala-Arg-NH2.AcOH as substrate preincubated for 10 mins measured by fluorescence analysis; outline: as §1
Matrilysin = molecular target: T3, Matrilysin (Homo sapiens, UniProt P09237); assay: Inhibition of human recombinant MMP7 using MCA-Pro-Leu-Gly-Leu-Dpa-Ala-Arg-NH2.AcOH as substrate preincubated for 10 mins measured by fluorescence analysis; outline: as §1
T3 sequence (P09237 whole entry): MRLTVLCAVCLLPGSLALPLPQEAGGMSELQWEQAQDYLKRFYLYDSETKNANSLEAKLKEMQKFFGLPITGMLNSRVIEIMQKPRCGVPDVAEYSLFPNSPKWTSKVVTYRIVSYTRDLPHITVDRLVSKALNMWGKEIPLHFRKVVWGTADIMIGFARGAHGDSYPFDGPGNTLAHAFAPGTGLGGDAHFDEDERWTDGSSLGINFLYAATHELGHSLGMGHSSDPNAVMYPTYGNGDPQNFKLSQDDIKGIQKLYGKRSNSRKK

Rattus norvegicus [6] = species: Rattus norvegicus; assay: Chondroprotective activity in Sprague-Dawley rat cartilage assessed as inhibition of MMP13-mediated C1,C2 release at 0.5 mg/joint, ia measured on day 7 by ELISA; assay type: functional
Outline: (§2)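 Male Sprague-Dawley rats (175−200 g, three per group) received one IA injection of 50 μL PBS holding 10 mg/mL suspension (sonicated, vortexed) into right knee. They were killed at 1, 7, 14 or 21 days, and tibial cartilage was collected. Cartilage was then challenged with 10 μg/mL APMA-activated human MMP-13 for 24 h at 37 °C in Tris pH 7.5. The reaction was stopped with 10 mM EDTA, and released C1,2C was measured by ELISA. Vehicle cartilage incubated with or without MMP-13 defined 100% and 0%.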

Rattus norvegicus [7] = species: Rattus norvegicus; assay: Chondroprotective activity in Sprague-Dawley rat cartilage assessed as inhibition of MMP13-mediated C1,C2 release at 0.5 mg/joint, ia measured after 24 hrs by ELISA; assay type: functional; outline: as §2
Rattus norvegicus [8] = species: Rattus norvegicus; assay: Chondroprotective activity in Sprague-Dawley rat cartilage assessed as inhibition of MMP13-mediated C1,C2 release at 0.5 mg/joint, ia measured on day 14 by ELISA; assay type: functional; outline: as §2
[9] = molecular target: Disintegrin and metalloproteinase domain-containing protein 17 (Homo sapiens, UniProt P78536); assay: Inhibition of human recombinant TACE using MCA-Pro-Leu-Ala-Gln-Ala-Val-Dpa-Arg-Ser-Ser-Ser-Arg-NH2 as substrate preincubated for 10 mins measured by fluorescence analysis
Outline: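 Recombinant human TACE was assayed with its fluorogenic peptide substrate in 25 mM Tris-HCl pH 9, 1.25 μM Zn(OAc)₂, 0.005% Brij-35. Enzyme was 1–10 nM and substrate 4–10 μM. Enzyme was preincubated 10 min with varying inhibitor concentrations, and IC50 came from at least duplicate runs.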

Macrophage metalloelastase, sequence (P39900 whole entry, the tested form may be a part): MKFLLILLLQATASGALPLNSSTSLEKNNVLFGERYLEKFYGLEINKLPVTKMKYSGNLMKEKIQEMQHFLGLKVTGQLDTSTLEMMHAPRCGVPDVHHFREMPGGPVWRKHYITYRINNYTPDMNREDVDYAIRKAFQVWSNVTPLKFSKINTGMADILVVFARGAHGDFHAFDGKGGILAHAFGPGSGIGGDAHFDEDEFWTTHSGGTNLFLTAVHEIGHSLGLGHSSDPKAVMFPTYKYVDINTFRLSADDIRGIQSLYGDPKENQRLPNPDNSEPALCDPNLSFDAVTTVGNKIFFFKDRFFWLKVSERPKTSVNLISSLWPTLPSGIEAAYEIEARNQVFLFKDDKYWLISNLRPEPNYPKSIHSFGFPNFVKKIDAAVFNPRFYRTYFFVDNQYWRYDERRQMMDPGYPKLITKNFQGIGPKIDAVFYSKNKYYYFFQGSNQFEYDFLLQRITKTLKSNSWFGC
Neutrophil collagenase, sequence (P22894 whole entry): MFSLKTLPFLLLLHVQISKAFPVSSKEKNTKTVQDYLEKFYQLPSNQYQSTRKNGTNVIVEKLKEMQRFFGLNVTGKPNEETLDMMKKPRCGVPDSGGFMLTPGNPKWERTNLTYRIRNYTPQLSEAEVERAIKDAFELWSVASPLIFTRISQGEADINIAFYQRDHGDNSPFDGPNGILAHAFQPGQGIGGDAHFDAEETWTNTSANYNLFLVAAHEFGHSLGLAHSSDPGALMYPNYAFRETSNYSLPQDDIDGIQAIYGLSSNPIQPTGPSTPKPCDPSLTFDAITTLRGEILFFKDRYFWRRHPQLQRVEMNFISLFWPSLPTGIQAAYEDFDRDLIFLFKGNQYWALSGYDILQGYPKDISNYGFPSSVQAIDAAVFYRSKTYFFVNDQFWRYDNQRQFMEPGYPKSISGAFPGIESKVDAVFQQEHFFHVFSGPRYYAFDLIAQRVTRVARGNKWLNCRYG
Matrix metalloproteinase-9, sequence (P14780 whole entry): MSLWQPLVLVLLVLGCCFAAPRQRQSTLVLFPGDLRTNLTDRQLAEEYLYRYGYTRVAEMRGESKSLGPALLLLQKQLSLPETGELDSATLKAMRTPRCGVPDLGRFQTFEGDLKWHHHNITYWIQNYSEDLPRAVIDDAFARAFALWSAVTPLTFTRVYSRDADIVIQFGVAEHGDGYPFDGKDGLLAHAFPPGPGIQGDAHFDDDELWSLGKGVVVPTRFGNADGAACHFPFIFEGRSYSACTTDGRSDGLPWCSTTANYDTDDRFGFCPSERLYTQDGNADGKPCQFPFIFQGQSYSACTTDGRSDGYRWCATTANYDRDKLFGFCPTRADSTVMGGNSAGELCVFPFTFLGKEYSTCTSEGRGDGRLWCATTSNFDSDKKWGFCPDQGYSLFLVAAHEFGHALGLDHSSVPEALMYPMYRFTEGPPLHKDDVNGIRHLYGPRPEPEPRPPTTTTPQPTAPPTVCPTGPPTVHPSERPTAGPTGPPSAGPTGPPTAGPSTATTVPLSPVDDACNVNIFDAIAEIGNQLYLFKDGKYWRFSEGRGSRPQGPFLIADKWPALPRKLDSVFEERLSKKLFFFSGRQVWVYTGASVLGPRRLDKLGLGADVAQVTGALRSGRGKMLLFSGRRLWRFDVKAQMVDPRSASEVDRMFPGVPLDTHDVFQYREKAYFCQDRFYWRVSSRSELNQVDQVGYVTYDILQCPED
Stromelysin-1, sequence (P08254 whole entry, the tested form may be a part): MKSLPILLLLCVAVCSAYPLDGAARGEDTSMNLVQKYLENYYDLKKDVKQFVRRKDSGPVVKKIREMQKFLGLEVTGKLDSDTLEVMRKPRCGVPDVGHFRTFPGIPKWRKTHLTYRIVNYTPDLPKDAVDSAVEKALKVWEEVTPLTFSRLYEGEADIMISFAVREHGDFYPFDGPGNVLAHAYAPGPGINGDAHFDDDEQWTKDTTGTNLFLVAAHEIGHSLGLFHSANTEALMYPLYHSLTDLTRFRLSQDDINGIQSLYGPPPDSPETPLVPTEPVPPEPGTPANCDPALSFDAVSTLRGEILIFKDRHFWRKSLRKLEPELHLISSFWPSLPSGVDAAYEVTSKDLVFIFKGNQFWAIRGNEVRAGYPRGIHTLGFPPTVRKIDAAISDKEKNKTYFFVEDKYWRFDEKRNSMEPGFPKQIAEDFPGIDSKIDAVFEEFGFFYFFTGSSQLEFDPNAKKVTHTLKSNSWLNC
Disintegrin and metalloproteinase domain-containing protein 17, sequence (P78536 whole entry, the tested form may be a part): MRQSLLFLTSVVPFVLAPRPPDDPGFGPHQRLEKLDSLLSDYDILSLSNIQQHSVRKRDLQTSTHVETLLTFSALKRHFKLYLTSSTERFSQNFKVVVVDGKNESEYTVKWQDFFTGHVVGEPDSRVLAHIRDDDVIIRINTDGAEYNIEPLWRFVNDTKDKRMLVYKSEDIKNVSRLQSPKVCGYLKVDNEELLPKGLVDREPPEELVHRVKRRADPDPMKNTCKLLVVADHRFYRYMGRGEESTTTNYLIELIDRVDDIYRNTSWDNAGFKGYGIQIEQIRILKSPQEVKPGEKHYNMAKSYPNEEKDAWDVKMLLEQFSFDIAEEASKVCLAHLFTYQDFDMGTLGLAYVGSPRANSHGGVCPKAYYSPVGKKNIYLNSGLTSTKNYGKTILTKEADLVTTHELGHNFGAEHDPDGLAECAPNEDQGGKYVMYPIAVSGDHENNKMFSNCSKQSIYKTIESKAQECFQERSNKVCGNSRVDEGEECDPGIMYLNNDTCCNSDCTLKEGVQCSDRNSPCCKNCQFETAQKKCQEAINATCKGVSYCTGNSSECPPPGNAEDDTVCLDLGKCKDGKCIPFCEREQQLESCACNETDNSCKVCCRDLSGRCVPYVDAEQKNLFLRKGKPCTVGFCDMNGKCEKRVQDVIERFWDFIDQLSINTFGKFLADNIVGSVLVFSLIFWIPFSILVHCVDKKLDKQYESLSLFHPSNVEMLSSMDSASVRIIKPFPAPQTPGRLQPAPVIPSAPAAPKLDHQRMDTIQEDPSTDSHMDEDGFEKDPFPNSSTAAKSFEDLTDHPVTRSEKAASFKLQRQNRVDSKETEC
72 kDa type IV collagenase, sequence (P08253 whole entry): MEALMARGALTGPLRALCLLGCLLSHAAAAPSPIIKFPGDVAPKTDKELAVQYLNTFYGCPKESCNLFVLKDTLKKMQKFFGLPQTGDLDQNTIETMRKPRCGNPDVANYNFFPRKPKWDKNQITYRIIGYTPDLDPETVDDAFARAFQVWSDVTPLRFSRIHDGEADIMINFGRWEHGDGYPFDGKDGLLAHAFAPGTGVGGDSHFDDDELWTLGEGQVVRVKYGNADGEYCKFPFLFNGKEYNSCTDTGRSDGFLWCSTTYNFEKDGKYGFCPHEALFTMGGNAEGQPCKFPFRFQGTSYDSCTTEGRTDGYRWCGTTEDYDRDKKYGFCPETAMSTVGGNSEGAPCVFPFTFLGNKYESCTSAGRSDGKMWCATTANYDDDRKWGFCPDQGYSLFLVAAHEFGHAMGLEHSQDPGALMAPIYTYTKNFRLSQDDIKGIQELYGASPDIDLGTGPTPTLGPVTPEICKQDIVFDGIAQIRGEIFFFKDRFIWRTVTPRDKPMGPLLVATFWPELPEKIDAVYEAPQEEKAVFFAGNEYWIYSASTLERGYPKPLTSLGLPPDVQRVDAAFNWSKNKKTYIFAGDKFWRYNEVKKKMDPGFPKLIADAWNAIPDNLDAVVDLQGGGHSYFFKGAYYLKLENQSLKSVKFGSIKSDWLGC

Cc1c(C(=O)O)ccc2c1CC[C@@H]2NC(=O)c1cc(C(=O)NCc2ccc(F)c(C(F)(F)F)c2)nc2c(F)cnn12
IC50 (Collagenase 3): 0.0013 µM | IC50 [1]: > 20 µM | IC50 (Interstitial collagenase): > 20 µM | IC50 (Neutrophil collagenase): > 20 µM | IC50 [2]: 7 µM | IC50 [3]: > 20 µM | IC50 (Stromelysin-1): 15 µM | IC50 (Cartilage tissue): 0.005 µM | IC50 [4]: > 20 µM | IC50 [5]: > 20 µM | IC50 (Matrilysin): > 20 µM | inhibition (INH) (Rattus norvegicus [6]): 60% | inhibition (INH) (Rattus norvegicus [7]): 95% | inhibition (INH) (Rattus norvegicus [8]): 0% | IC50 [9]: > 20 µM
